Test: inhibition of yeast alpha-glucosidase pretreated for 10 mins before maltose challenge measured after 10 mins
Parameters: species or system Saccharomyces cerevisiae
Method in brief: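 0.02 U α-glucosidase with compound in 67 mM potassium phosphate, pH 6.8, preincubated 37 °C 10 min. 0.1 M maltose added, then room temperature 10 min. Glucose detected colorimetrically at A490 against no-compound and no-enzyme/no-compound blanks. Compounds giving over 50% inhibition were retested at eight threefold-diluted concentrations in duplicate, and IC50 was derived by curve fitting.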

| Compound | IC50 [µM] |
| --- | --- |
| O=C(c1ccc(NS(=O)(=O)c2ccccc2)cc1)c1cc2cc(Cl)ccc2oc1=O | > 30 |
| COc1cc2cc(C(=O)c3ccc(NS(=O)(=O)c4ccccc4)cc3)c(=O)oc2cc1OC | > 30 |
| O=C(c1ccc(NS(=O)(=O)c2ccccc2)cc1)c1cc2ccccc2oc1=O | 3.28 |
| O=C(c1ccc(NS(=O)(=O)c2ccccc2)cc1)c1cc2ccc(O)cc2oc1=O | 5.77 |
| Cc1ccc(S(=O)(=O)Nc2ccc(C(=O)c3cc4cc(C(C)(C)C)cc(C(C)(C)C)c4oc3=O)cc2)cc1 | 10.1 |
| O=C(c1ccc(NS(=O)(=O)c2ccccc2)cc1)c1cc2cc(Br)cc(Br)c2oc1=O | > 30 |
| CC(C)(C)c1cc(C(C)(C)C)c2oc(=O)c(C(=O)c3ccc(NS(=O)(=O)c4ccccc4)cc3)cc2c1 | 7.13 |
| COc1ccc2cc(C(=O)c3ccc(NS(=O)(=O)c4ccccc4)cc3)c(=O)oc2c1 | > 30 |
| CCN(CC)c1ccc2cc(C(=O)c3ccc(NS(=O)(=O)c4ccccc4)cc3)c(=O)oc2c1 | 0.294 |
| COc1cc2cc(C(=O)c3ccc(NS(=O)(=O)c4ccccc4)cc3)c(=O)oc2cc1O | 0.199 |

More lines, now with the values ahead:

| IC50 [µM] | Compound |
| --- | --- |
| > 30 | Cc1ccc(S(=O)(=O)Nc2ccc(C(=O)c3cc4cc(Br)ccc4oc3=O)cc2)cc1 |
| 7.73 | Cc1ccc(S(=O)(=O)Nc2ccc(C(=O)c3cc4cc(Br)cc(Br)c4oc3=O)cc2)cc1 |
| > 30 | COc1ccc2cc(C(=O)c3ccc(NS(=O)(=O)c4ccc(C)cc4)cc3)c(=O)oc2c1 |
| 1.12 | Cc1ccc(S(=O)(=O)Nc2ccc(C(=O)c3cc4ccc(O)cc4oc3=O)cc2)cc1 |
| > 30 | O=C(c1ccc(NS(=O)(=O)c2ccccc2)cc1)c1cc2cc(Br)ccc2oc1=O |
| 3.58 | Cc1ccc(S(=O)(=O)Nc2ccc(C(=O)c3cc4ccccc4oc3=O)cc2)cc1 |
| 4.6 | Cc1ccc(S(=O)(=O)Nc2ccc(C(=O)c3cc4cc(F)ccc4oc3=O)cc2)cc1 |
| 26.7 | Cc1ccc(S(=O)(=O)Nc2ccc(C(=O)c3cc4cc(Cl)ccc4oc3=O)cc2)cc1 |
| 0.347 | CCN(CC)c1ccc2cc(C(=O)c3ccc(NS(=O)(=O)c4ccc(C)cc4)cc3)c(=O)oc2c1 |
| 0.0645 | COc1cc2cc(C(=O)c3ccc(NS(=O)(=O)c4ccc(C)cc4)cc3)c(=O)oc2cc1O |
| 5.59 | COc1cc2cc(C(=O)c3ccc(NS(=O)(=O)c4ccc(C)cc4)cc3)c(=O)oc2cc1OC |
| 7.18 | O=C(c1ccc(NS(=O)(=O)c2ccccc2)cc1)c1cc2cc(F)ccc2oc1=O |

Source: ChEMBL document CHEMBL1154873, “Synthesis and evaluation of the alpha-glucosidase inhibitory activity of 3-[4-(phenylsulfonamido)benzoyl]-2H-1-benzopyran-2-one derivatives” (Eur J Med Chem, 2010)
